The data set is described as follows: Toxicity liver stage against HepG2, at 10uM. Also on record: test concentration 10 uM, cell line HepG2-A16-CD81EGFP. It counts as cell-based. The note with it: human, HepG2-A16-CD81EGFP cells; read-out: INHIBITION
Put shortly:
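Uninfected HepG2-A16-CD81EGFP cells, 3 × 10^3 per well, 1536-well, plated on prespotted compound at 10 μM final, parasite-free screening media added to match infected plates; puromycin 10 μM positive, DMSO 0.5% negative; run in parallel with 48 h PbLuc assay at 37 °C, 5% CO2; viability by CellTiter-Glo luminescence, normalized to controls.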

For 96 compounds, cytotoxicity results are on record in ChEMBL document CHEMBL4513216, “Probing the Open Global Health Chemical Diversity Library for Multistage-Active Starting Points for Next-Generation Antimalarials” (ACS Infect Dis, 2020).

With `CN(Cc1cn[nH]c1-c1ccc(F)cc1)C(=O)CCC1CC1`, the cytotoxicity at 10 µM worked out at 9.12%.

In the case of `Cc1ccccc1OCCN(C)C(=O)NC(C)c1nncn1C` (stereo unspecified), the cytotoxicity at 10 µM is -12.5%.

Consider `Cc1cccc(C2CCCN2C(=O)CCS(C)(=O)=O)c1C` (stereo unspecified), for which the cytotoxicity at 10 µM is -0.272%.

As to `COc1cnc(N2C[C@@H](CN3CCOCC3)[C@@H](CO)C2)nc1`, the cytotoxicity at 10 µM is -9.25%.

`CCNc1ncc(C(=O)NC(CCN(C)C)c2ccccc2)cn1` (stereo unspecified): the cytotoxicity at 10 µM came out at 4.8%.

`O=C(c1cscn1)N1C[C@@H]2C[C@@H](c3nnc(C4CC4)o3)O[C@@H]2C1`: the cytotoxicity at 10 µM is -16.9%.

With `CCCC(NC(=O)NCc1cccc(N(C)C)n1)c1ccccn1` (stereo unspecified), the cytotoxicity at 10 µM was 19.8%.

With `COc1cccc(CN2CCC3(CCN(C(=O)C4CC=CC4)CC3)C2)c1`, the cytotoxicity at 10 µM is -0.602%.

`CC(C)CC(=O)Nc1cccc(CNCc2cccs2)c1`: the cytotoxicity at 10 µM came to 0.25%.

With `Cc1cc(C)c(S(=O)(=O)Nc2ccccc2CC(F)(F)F)cc1C(=O)O`, the cytotoxicity at 10 µM is -1.47%.

`NC(=O)C1CCN(C(=O)c2ccccc2OCc2ccccc2Cl)CC1`: the cytotoxicity at 10 µM is -9.4%.

For `CCN1CC2(CCOCC2)c2cc(NS(=O)(=O)CC)ccc21`, the cytotoxicity at 10 µM is -104%.

Turning to `CC(C)C(=O)NC1CCCc2nc(N3CCOCC3)ncc21` (stereo unspecified), the cytotoxicity at 10 µM turned out to be 10.2%.

Turning to `OCC1(CCOc2ccccc2)CCN(c2ccc(Cl)cn2)CC1`, the cytotoxicity at 10 µM is -43.4%.

Take `CN(Cc1ccsc1)C(=O)CNC(=O)N1CCc2ccccc2C1`: the cytotoxicity at 10 µM is -2.9%.

On to `O=C(C1CSc2ccccc2O1)N1CCN(CCO)CC1` (stereo unspecified), for which the cytotoxicity at 10 µM is -6.29%.

As to `COCC(=O)N1CC[C@]2(O)CCN(C(=O)CCc3ccsc3)C[C@@H]2C1`, the cytotoxicity at 10 µM was found to be 0.689%.

In the case of `Cc1cc(C)c2nc(C)c(C(=O)N3CCC(CCN(C)C)CC3)cc2c1`, the cytotoxicity at 10 µM is -4.91%.

As for `CC(C)N1CC2(CCC1=O)CCN(c1ccnc3ccccc13)CC2`, the cytotoxicity at 10 µM amounted to 3.2%.

As to `CCOc1ccc(NC(=O)N2CCOC(C(N)=O)C2)cc1C` (stereo unspecified), the cytotoxicity at 10 µM is -140%.

`CCOCc1nc2c(c(NCc3cc(C)on3)n1)CCN(C(C)=O)CC2`: the cytotoxicity at 10 µM came to 2.24%.

On to `NCC(=O)N1CCCC1c1nccnc1Nc1ncccn1` (stereo unspecified), for which the cytotoxicity at 10 µM is -2.42%.

For the compound `Cc1cnn(C2CN(c3nc(C)cc(N(C)C)n3)C2)c1`, the cytotoxicity at 10 µM was -5.12%.

On to `CCOCC1c2c(cnn2CC2CC2)CCN1Cc1nccs1` (stereo unspecified), for which the cytotoxicity at 10 µM stood at 85.9%.

As to `COc1ccc(CNC(=O)Nc2cccnc2N2CCCC2)cc1O`, the cytotoxicity at 10 µM is -10.7%.

In the case of `N#Cc1cn(CCCN2CCc3ccccc3C2)c(=O)[nH]c1=O`, the cytotoxicity at 10 µM was 2.72%.

With `Cn1c(=O)ccn(CC(=O)Nc2cnccc2O)c1=O`, the cytotoxicity at 10 µM turned out to be 2.13%.

For the compound `COCCO[C@H]1CCN(C(=O)c2ccc[nH]2)[C@H]1Cc1ccncc1`, the cytotoxicity at 10 µM is -5.46%.

As to `c1ccc(Oc2cc(CNCC3CNc4ccnn4C3)ccn2)cc1` (stereo unspecified), the cytotoxicity at 10 µM came to 3.1%.

As to `COCCN1CCN(C(=O)c2ccncc2F)Cc2cccnc21`, the cytotoxicity at 10 µM was found to be 10%.

For `O=C(NC1CCCC1)C1(Cc2cc(C3CCOC3)no2)CCNCC1` (stereo unspecified), the cytotoxicity at 10 µM was -1.57%.

As for `CC1(C)CN=C(N2CCN(CC3CCOC3)CC2)S1` (stereo unspecified), the cytotoxicity at 10 µM was determined as 11.7%.

For `Cc1nn(-c2ccccc2)cc1C(=O)N1CCCN2CCCC2C1` (stereo unspecified), the cytotoxicity at 10 µM is -2.21%.

On to `CCc1nnc2n1CCN(Cc1ccc(C(=O)N3CCCC3)cc1)C2`, for which the cytotoxicity at 10 µM was -3.29%.

Consider `CC(NCc1ccc(OCC(N)=O)cc1)c1ccc(Cl)cc1Cl` (stereo unspecified), for which the cytotoxicity at 10 µM was 13.1%.

Consider `c1ccn2cc(CN3CCCC(c4ccn[nH]4)C3)nc2c1` (stereo unspecified), for which the cytotoxicity at 10 µM turned out to be 6.76%.

Regarding `COc1ccc(C(C)NCc2c[nH]nc2C)cc1Br` (stereo unspecified), the cytotoxicity at 10 µM was -5.57%.

Turning to `Cc1nonc1OCCNC(=O)COc1ccc(Cl)cc1Cl`, the cytotoxicity at 10 µM amounted to 3.95%.

Turning to `Cc1ccc(N2CCCC(N(C)Cc3ccccn3)C2)nn1` (stereo unspecified), the cytotoxicity at 10 µM was -4.01%.

As to `O=C(NC[C@H]1OC[C@@H](NC2COC2)[C@@H]1O)Nc1ccccc1`, the cytotoxicity at 10 µM was 4.43%.

As to `O=C1[C@H]2CN(Cc3ccc(F)cc3)C[C@H]2CN1c1ccsc1`, the cytotoxicity at 10 µM was -87.8%.

On to `Cc1nc[nH]c1CN1CCN(C(=O)CN2CCCC2)[C@H]2CS(=O)(=O)C[C@H]21`, for which the cytotoxicity at 10 µM was -7.21%.

In the case of `CC1CCN(CCNC(=O)C2CCN(S(N)(=O)=O)CC2)CC1`, the cytotoxicity at 10 µM amounted to 17.9%.

Take `Cc1nc(CN2CCc3cncnc3C2)oc1C`: the cytotoxicity at 10 µM is -12%.

Consider `CCCc1nc2c(c(C)c(C)n2Cc2ccncc2)c(N)c1CC`, for which the cytotoxicity at 10 µM amounted to 14.3%.

In the case of `CCn1ncc2c1NC(=O)CC2c1cnc(-c2ccccn2)nc1` (stereo unspecified), the cytotoxicity at 10 µM was -7.76%.

As to `COCC(=O)N(CCC(=O)OC)CC1CCCO1` (stereo unspecified), the cytotoxicity at 10 µM is 1.74%.

Take `CN1CC(=O)N(c2cnn(C)c2)CC12CCN(C(=O)c1ccsc1)C2` (stereo unspecified): the cytotoxicity at 10 µM was -1.37%.

On to `Cc1cccc(Oc2nccnc2C2CCN(C(=O)C(C)(C)N)CC2)c1`, for which the cytotoxicity at 10 µM was -9.44%.

For `COc1ccccc1-c1ncc(CN2CCC3(CCN(C)C3)CC2)cn1`, the cytotoxicity at 10 µM is 3.92%.

Regarding `COCCS(=O)(=O)Cc1csc(NC(C)=O)n1`, the cytotoxicity at 10 µM was -2.93%.

Turning to `CCc1nc2n(n1)CC(NCc1nc3ccccc3o1)CC2` (stereo unspecified), the cytotoxicity at 10 µM came to 12.4%.

For `CCS(=O)(=O)NCC(=O)Nc1cc(CC(C)(C)C)n[nH]1`, the cytotoxicity at 10 µM stood at 5.01%.

Regarding `CSCCCN1CCCC1c1noc(C)n1` (stereo unspecified), the cytotoxicity at 10 µM was -7.59%.

Consider `CC(C)COc1cncc(N(C)C2CCN(c3ncccn3)CC2)n1`, for which the cytotoxicity at 10 µM worked out at 0.583%.

Take `CCN(CC1CCOC1)C(=O)c1cn2ccc(C)cc2n1` (stereo unspecified): the cytotoxicity at 10 µM worked out at 1%.

On to `CC(C)CNC(=O)c1cccc(Oc2ccc3nncn3n2)c1`, for which the cytotoxicity at 10 µM was -1.95%.

With `Cc1nnc([C@@H]2CC[C@@H]3[C@@H](CCN3S(=O)(=O)c3cccnc3)O2)o1`, the cytotoxicity at 10 µM turned out to be 0.462%.

`CO[C@@]1(C)C[C@@H](O)C12CCN(C(=O)c1ccccc1C(C)=O)CC2`: the cytotoxicity at 10 µM is 3.51%.

For the compound `CCCc1n[nH]c(C2CN(C(=O)c3cccc4cn[nH]c34)CCO2)n1` (stereo unspecified), the cytotoxicity at 10 µM is -4.81%.

Turning to `Cn1cc(CNCCOc2ccc(F)c(F)c2)c(-c2cccnc2)n1`, the cytotoxicity at 10 µM was -2.53%.

Take `Cn1cnc(S(=O)(=O)N2CCCC2c2cnccn2)c1` (stereo unspecified): the cytotoxicity at 10 µM was -28.4%.

`Cc1cc(C2CCCN2C(=O)NCc2cccnc2OC(C)C)on1` (stereo unspecified): the cytotoxicity at 10 µM was -9.63%.

In the case of `Cc1cc(-c2cnn(CCNC(=O)c3cc[nH]n3)c2C2CC2)on1`, the cytotoxicity at 10 µM is -13.6%.

Consider `Cc1nc(C2CCCN(C(=O)c3cnn(C4CCCCC4)c3)C2)no1` (stereo unspecified), for which the cytotoxicity at 10 µM was -6.37%.

With `CNC(=O)[C@@H]1[C@@H](c2ccccc2)CN2CCN(Cc3ccco3)C[C@H]12`, the cytotoxicity at 10 µM is -1.94%.

Turning to `CC(C)CCC(=O)N1CC[C@@H]2[C@H](CC1)N(S(C)(=O)=O)CCS2(=O)=O`, the cytotoxicity at 10 µM is 3.7%.

As for `Cc1cc(CN(C)C(=O)c2ccc(Cl)cc2N2CCCC2=O)no1`, the cytotoxicity at 10 µM was -15.9%.

Take `COc1ccccc1C(=O)N1CCNCC1C(N)=O` (stereo unspecified): the cytotoxicity at 10 µM stood at 1.96%.

Consider `CN(C)CCN1CCOCC2(C1)CN(Cc1nccs1)CCO2` (stereo unspecified), for which the cytotoxicity at 10 µM is 6%.

As to `Cc1nc(C2CCCN2Cc2cc(=O)n(C)c(=O)n2C)no1` (stereo unspecified), the cytotoxicity at 10 µM is -0.222%.

`Cc1nnc(CCNC(=O)Nc2ccc(S(C)(=O)=O)cc2)[nH]1`: the cytotoxicity at 10 µM worked out at 7.91%.

As for `CN(Cc1cc2n(n1)CCNC2)Cc1n[nH]c2c1CCCCC2`, the cytotoxicity at 10 µM is -6.32%.

`O=C(CCc1ccsc1)N1CCC(n2cc(CO)nn2)CC1`: the cytotoxicity at 10 µM is -3.37%.

With `C[C@@H]1CN(C(=O)c2cccn2C)C[C@]12CCN(c1ccsc1)C2=O`, the cytotoxicity at 10 µM was -83.8%.

Take `CCSCCNC(=O)C(c1cccc(F)c1)N(C)C` (stereo unspecified): the cytotoxicity at 10 µM was -11.9%.

As to `CCNC(=O)NC(=O)C(C)N(C)CCOc1ccccc1C` (stereo unspecified), the cytotoxicity at 10 µM was found to be 3.45%.

Consider `COCCN1C[C@@H]2[C@@H](OC)CCN(Cc3cccs3)[C@@H]2C1`, for which the cytotoxicity at 10 µM was 3.86%.

Regarding `O=C(CN1CCOC(Cn2cccn2)C1)NCc1cccs1` (stereo unspecified), the cytotoxicity at 10 µM is -6.88%.

On to `CCc1noc(-c2ccc(SCC(=O)O)nc2)n1`, for which the cytotoxicity at 10 µM is -10.9%.

Take `CCc1nc(N2CCN(c3ncccn3)CC2)c2cnn(C)c2n1`: the cytotoxicity at 10 µM was -1.04%.

Consider `CN1CCC(Cc2cc(Nc3ccccn3)ncn2)CC1`, for which the cytotoxicity at 10 µM was -23.4%.

For `CCn1cc(CN2CCCN(C(=O)c3sccc3C#N)CC2)cn1`, the cytotoxicity at 10 µM was -6.41%.

On to `CCc1csc(NC(=O)NCc2ccccn2)n1`, for which the cytotoxicity at 10 µM was -4.61%.

As to `NC(=O)c1ccc(OCC(=O)NS(=O)(=O)c2ccc3c(c2)CCC3)cc1`, the cytotoxicity at 10 µM is -8.89%.

With `CN(C)C(=O)COCC1CN(Cc2ccco2)Cc2ncn(C)c21` (stereo unspecified), the cytotoxicity at 10 µM was -7.86%.

Consider `Cc1cc(N2CCC(O)(CN(C)C(=O)CCCN)C2)c2cnccc2n1` (stereo unspecified), for which the cytotoxicity at 10 µM is -8.65%.

For the compound `CC(O)C1CCN(Cc2nccn2CC(F)(F)F)CC1` (stereo unspecified), the cytotoxicity at 10 µM amounted to 4.29%.

Take `COC(=O)c1ccc(C2CC(=O)Oc3cc(C)[nH]c(=O)c32)cc1` (stereo unspecified): the cytotoxicity at 10 µM is -3.86%.

Take `CCC(C)NC(=O)c1cc(S(=O)(=O)N(C)C)c(C)s1` (stereo unspecified): the cytotoxicity at 10 µM is -2.75%.

Turning to `O=C(NC1CCC1)[C@H]1C[C@H]2CN(C(=O)Nc3ccc(F)cc3)C[C@@H]1O2`, the cytotoxicity at 10 µM worked out at 7.2%.

Turning to `COc1ccc(CCNC(=O)N2CCCC(c3nncn3C)C2)cc1` (stereo unspecified), the cytotoxicity at 10 µM was -3.92%.

`Cc1cccc(CN2CCC3(CCN(c4ncccn4)C3)C2=O)c1` (stereo unspecified): the cytotoxicity at 10 µM was found to be 1.44%.

As for `c1cncc(C2COC3(CCN(Cc4ccsc4)CC3)C2)c1` (stereo unspecified), the cytotoxicity at 10 µM was -3.74%.

`Cc1cnn(C2CN(CC(=O)NCCOc3ccccc3)C2)c1`: the cytotoxicity at 10 µM was -16.7%.

In the case of `Cc1ccc(NC(=O)Cn2ncc(SCC(N)=O)c(Cl)c2=O)cc1`, the cytotoxicity at 10 µM is -16.9%.
